Measured values published in ChEMBL document CHEMBL3611989, “Discovery and characterization of aryl isonitriles as a new class of compounds versus methicillin- and vancomycin-resistant Staphylococcus aureus” (Eur J Med Chem, 2015).
Converted amounts (≈) assume the structure as drawn.

How the values were obtained:
Staphylococcus aureus [1] = experiment: Antimicrobial activity against methicillin-sensitive Staphylococcus aureus NRS72 assessed as reduction in bacterial growth incubated for 18 to 20 hrs at 37 degC by broth microdilution method; format: functional
How it was run: (§1)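 Modified CLSI broth microdilution. Bacterial suspension of about 1 × 10^5 CFU/mL in tryptic soy broth. Each agent was added in triplicate to the first row and serially diluted down the plate. Plates were incubated at 37 °C for 18-20 h. MIC was read as the lowest concentration with no visible growth.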

Staphylococcus aureus [2] = experiment: Antimicrobial activity against methicillin-resistant Staphylococcus aureus USA100 assessed as reduction in bacterial growth incubated for 18 to 20 hrs at 37 degC by broth microdilution method; format: functional; how it was run: as §1
Staphylococcus aureus [3] = experiment: Antimicrobial activity against vancomycin-intermediate-resistant Staphylococcus aureus NRS1 assessed as reduction in bacterial growth incubated for 18 to 20 hrs at 37 degC by broth microdilution method; format: functional; how it was run: as §1
J774 [4] = format: cell-based; settings: mouse, j774, 2 h, 128 µM
Staphylococcus aureus [5] = experiment: Antimicrobial activity against methicillin-resistant Staphylococcus aureus USA700 assessed as reduction in bacterial growth incubated for 18 to 20 hrs at 37 degC by broth microdilution method; format: functional; how it was run: as §1
J774 [6] = experiment: Cytotoxicity against mouse J774 cells assessed as reduction in cell viability at 32 uM incubated for 2 hrs by MTS assay; format: cell-based; settings: j774, 2 h
How it was run: (§2)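 Murine J774 macrophages grown in DMEM with 10% FBS at 37 °C, 5% CO2. Compounds were tested in triplicate at 16, 32, 64 and 128 μM for 2 h, with DMSO-matched vehicle controls. MTS reagent was then added and absorbance read at OD490. Viability is given as percent of DMSO-treated cells (mean of triplicate ± standard deviation), compared by paired t-test (P < 0.05).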

Staphylococcus aureus [7] = experiment: Antimicrobial activity against methicillin-resistant Staphylococcus aureus USA300 assessed as reduction in bacterial growth incubated for 18 to 20 hrs at 37 degC by broth microdilution method; format: functional; how it was run: as §1
Staphylococcus aureus [8] = experiment: Antimicrobial activity against vancomycin-resistant Staphylococcus aureus VRS2 assessed as reduction in bacterial growth incubated for 18 to 20 hrs at 37 degC by broth microdilution method; format: functional; how it was run: as §1
J774 [9] = experiment: Cytotoxicity against mouse J774 cells assessed as reduction in cell viability at 64 uM incubated for 2 hrs by MTS assay; format: cell-based; settings: j774, 2 h; how it was run: as §2
Staphylococcus aureus [10] = experiment: Antimicrobial activity against methicillin-resistant Staphylococcus aureus NRS119 assessed as reduction in bacterial growth incubated for 18 to 20 hrs at 37 degC by broth microdilution method; format: functional; how it was run: as §1
Staphylococcus aureus [11] = experiment: Antimicrobial activity against methicillin-resistant Staphylococcus aureus USA200 assessed as reduction in bacterial growth incubated for 18 to 20 hrs at 37 degC by broth microdilution method; format: functional; how it was run: as §1
Staphylococcus aureus [12] = experiment: Antimicrobial activity against methicillin-resistant Staphylococcus aureus USA500 assessed as reduction in bacterial growth incubated for 18 to 20 hrs at 37 degC by broth microdilution method; format: functional; how it was run: as §1

SMILES	MIC (Staphylococcus aureus [1]) [µM]	MIC (Staphylococcus aureus [2]) [µM]	MIC (Staphylococcus aureus [3]) [µM]	Activity (J774 [4])	MIC (Staphylococcus aureus [5]) [µM]	Activity (J774 [6])	MIC (Staphylococcus aureus [7]) [µM]	MIC (Staphylococcus aureus [8]) [µM]	Activity (J774 [9])	MIC (Staphylococcus aureus [10]) [µM]	MIC (Staphylococcus aureus [11]) [µM]	MIC (Staphylococcus aureus [12]) [µM]
[C-]#[N+]c1ccccc1/C=C(\CC)c1cccc(C(F)(F)F)c1	4 (≈ 1.21 µg/mL)	4 (≈ 1.21 µg/mL)	2 (≈ 0.603 µg/mL)	Toxic	2 (≈ 0.603 µg/mL)	Non-toxic	> 128	8 (≈ 2.41 µg/mL)	Toxic			
[C-]#[N+]c1ccccc1/C=C/c1ccc(C)cc1	16 (≈ 3.51 µg/mL)	4 (≈ 0.877 µg/mL)	4 (≈ 0.877 µg/mL)	Toxic	8 (≈ 1.75 µg/mL)	Non-toxic	16 (≈ 3.51 µg/mL)	32 (≈ 7.02 µg/mL)	Non-toxic	64 (≈ 14 µg/mL)	4 (≈ 0.877 µg/mL)	32 (≈ 7.02 µg/mL)
[C-]#[N+]c1ccc(C)cc1-c1ccc(C(F)(F)F)cc1	> 128	> 128	> 128		> 128		> 128	> 128		> 128	> 128	> 128
[C-]#[N+]c1ccccc1/C=C/c1cccc(OC)c1	8 (≈ 1.88 µg/mL)	8 (≈ 1.88 µg/mL)	4 (≈ 0.941 µg/mL)	Non-toxic	16 (≈ 3.76 µg/mL)	Non-toxic	16 (≈ 3.76 µg/mL)	32 (≈ 7.53 µg/mL)	Non-toxic	32 (≈ 7.53 µg/mL)	4 (≈ 0.941 µg/mL)	32 (≈ 7.53 µg/mL)
N#Cc1ccccc1/C=C/c1ccccc1	> 128	> 128	> 128		> 128		> 128	> 128		> 128	> 128	> 128
[C-]#[N+]c1ccccc1CCc1ccccc1	64 (≈ 13.3 µg/mL)	4 (≈ 0.829 µg/mL)	2 (≈ 0.415 µg/mL)		32 (≈ 6.63 µg/mL)		4 (≈ 0.829 µg/mL)	64 (≈ 13.3 µg/mL)		2 (≈ 0.415 µg/mL)	16 (≈ 3.32 µg/mL)	128 (≈ 26.5 µg/mL)
[C-]#[N+]c1ccc(/C=C/c2ccncc2)cc1	2 (≈ 0.412 µg/mL)	8 (≈ 1.65 µg/mL)	8 (≈ 1.65 µg/mL)	Toxic	8 (≈ 1.65 µg/mL)	Non-toxic		4 (≈ 0.825 µg/mL)	Non-toxic		8 (≈ 1.65 µg/mL)	
[C-]#[N+]c1ccccc1/C=C/c1ccncc1	64 (≈ 13.2 µg/mL)	32 (≈ 6.6 µg/mL)	64 (≈ 13.2 µg/mL)		32 (≈ 6.6 µg/mL)		32 (≈ 6.6 µg/mL)	64 (≈ 13.2 µg/mL)		64 (≈ 13.2 µg/mL)	32 (≈ 6.6 µg/mL)	32 (≈ 6.6 µg/mL)
[C-]#[N+]c1ccccc1C=C1CCCCC1	8 (≈ 1.58 µg/mL)	16 (≈ 3.16 µg/mL)	4 (≈ 0.789 µg/mL)		16 (≈ 3.16 µg/mL)		> 128	> 128		> 128	64 (≈ 12.6 µg/mL)	> 128
[C-]#[N+]c1ccccc1/C=C(\CCCC)c1ccccc1	32 (≈ 8.36 µg/mL)	32 (≈ 8.36 µg/mL)	16 (≈ 4.18 µg/mL)		16 (≈ 4.18 µg/mL)		> 128	64 (≈ 16.7 µg/mL)		> 128	32 (≈ 8.36 µg/mL)	32 (≈ 8.36 µg/mL)
[C-]#[N+]c1ccccc1/C=C/c1ccc([N+](=O)[O-])cc1	2 (≈ 0.501 µg/mL)	4 (≈ 1 µg/mL)	4 (≈ 1 µg/mL)	Toxic		Toxic		8 (≈ 2 µg/mL)	Toxic	16 (≈ 4 µg/mL)	4 (≈ 1 µg/mL)	
[C-]#[N+]c1ccccc1/C=C(\CC)c1ccc(F)cc1	8 (≈ 2.01 µg/mL)	16 (≈ 4.02 µg/mL)	8 (≈ 2.01 µg/mL)		8 (≈ 2.01 µg/mL)		32 (≈ 8.04 µg/mL)	32 (≈ 8.04 µg/mL)		64 (≈ 16.1 µg/mL)	16 (≈ 4.02 µg/mL)	16 (≈ 4.02 µg/mL)
[C-]#[N+]c1ccc(C)cc1-c1ccc(C(C)(C)C)cc1	> 128	16 (≈ 3.99 µg/mL)	4 (≈ 0.997 µg/mL)		16 (≈ 3.99 µg/mL)		> 128	> 128		64 (≈ 16 µg/mL)	16 (≈ 3.99 µg/mL)	> 128
CC(=O)NC[C@H]1CN(c2ccc(N3CCOCC3)c(F)c2)C(=O)O1 [LINEZOLID]	2 (≈ 0.675 µg/mL)	< 1	< 1		2 (≈ 0.675 µg/mL)		2 (≈ 0.675 µg/mL)	< 1		64 (≈ 21.6 µg/mL)	2 (≈ 0.675 µg/mL)	< 1
[C-]#[N+]c1cccc(/C=C/c2ccccn2)c1	64 (≈ 13.2 µg/mL)	32 (≈ 6.6 µg/mL)	128 (≈ 26.4 µg/mL)		64 (≈ 13.2 µg/mL)		32 (≈ 6.6 µg/mL)	128 (≈ 26.4 µg/mL)		128 (≈ 26.4 µg/mL)	64 (≈ 13.2 µg/mL)	64 (≈ 13.2 µg/mL)
